Source: ChEMBL document CHEMBL2176931, “Plakilactones from the marine sponge Plakinastrella mamillaris. Discovery of a new class of marine ligands of peroxisome proliferator-activated receptor γ” (J Med Chem, 2012)
Active and inactive are the calls of the source. No cut-off for these calls is given here.

How the values were obtained:
[1] = biological target: T1, Peroxisome proliferator-activated receptor gamma (Homo sapiens) (UniProt P37231); assay: Transactivation of PPARgamma in human THP1 cells assessed as decrease in LPS-induced MCP1 mRNA expression at 10 uM preincubated for 3 hrs prior to LPS challenge measured after 18 hrs by RT-PCR analysis relative to untreated control; format: cell-based; conditions: THP-1
T1 sequence (whole entry): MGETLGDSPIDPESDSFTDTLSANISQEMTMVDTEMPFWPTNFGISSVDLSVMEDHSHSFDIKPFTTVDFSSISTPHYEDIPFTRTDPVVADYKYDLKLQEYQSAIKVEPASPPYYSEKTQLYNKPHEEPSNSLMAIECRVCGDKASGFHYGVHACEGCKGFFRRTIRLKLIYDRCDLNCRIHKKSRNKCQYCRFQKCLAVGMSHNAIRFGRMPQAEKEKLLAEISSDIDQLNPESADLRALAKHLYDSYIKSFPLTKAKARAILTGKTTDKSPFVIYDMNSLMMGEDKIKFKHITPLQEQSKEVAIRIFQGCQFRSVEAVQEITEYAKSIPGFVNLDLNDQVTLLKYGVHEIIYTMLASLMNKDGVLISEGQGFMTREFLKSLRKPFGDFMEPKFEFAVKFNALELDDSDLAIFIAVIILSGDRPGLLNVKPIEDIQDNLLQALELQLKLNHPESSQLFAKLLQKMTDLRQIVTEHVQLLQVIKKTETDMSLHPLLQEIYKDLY
Summary of the method: (§1)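 Serum-starved THP-1 cells pretreated 3 h with 10 μM compound (rosiglitazone 100 nM reference), then LPS 1 μg/mL for 18 h; total RNA SYBR Green real-time PCR, GAPDH-normalized, expressed relative to untreated cells set to 1; triplicate, repeated twice.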

[2] = biological target: T1, Peroxisome proliferator-activated receptor gamma (Homo sapiens); assay: Transactivation of PPARgamma in human THP1 cells assessed as decrease in LPS-induced IL6 mRNA expression at 10 uM preincubated for 3 hrs prior to LPS challenge measured after 18 hrs by RT-PCR analysis relative to untreated control; format: cell-based; conditions: THP-1; summary of the method: as §1
[3] = biological target: T1, Peroxisome proliferator-activated receptor gamma (Homo sapiens); assay: Transactivation of PPARgamma in human HepG2 cells assessed as induction of PEPCK mRNA expression at 10 uM after 18 hrs by RT-PCR analysis relative to untreated control; format: cell-based
Summary of the method: (§2)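 Serum-starved HepG2 cells (E-MEM, 10% FBS at maintenance, 37 °C) treated 18 h with 10 μM compound; total RNA by TRIzol, DNase I, random-primed RT; SYBR Green qPCR, 40 cycles; normalized to GAPDH, relative to untreated cells set to 1; triplicate, experiment repeated twice.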

[4] = biological target: T1, Peroxisome proliferator-activated receptor gamma (Homo sapiens); assay: Transactivation of PPARgamma in human HepG2 cells assessed as induction of SCD1 mRNA expression at 10 uM after 18 hrs by RT-PCR analysis relative to untreated control; format: cell-based; summary of the method: as §2
[5] = biological target: T1, Peroxisome proliferator-activated receptor gamma (Homo sapiens); assay: Transactivation of PPARgamma in human HepG2 cells assessed as induction of CD36 mRNA expression at 10 uM after 18 hrs by RT-PCR analysis relative to untreated control; format: cell-based; summary of the method: as §2
[6] = biological target: T1, Peroxisome proliferator-activated receptor gamma (Homo sapiens); assay: (§3) Transactivation of GAL4-fused PPARgamma ligand binding domain transfected in human HepG2 cells by luciferase reporter gene assay; format: cell-based
Summary of the method: (§4)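 GAL4–PPARγ LBD luciferase transactivation in HepG2 cells; concentration–response at 1, 10 and 50 μM (rosiglitazone 10, 100, 500 nM); luciferase measured in cell extracts; relative EC50 estimated from curves; mean ± SE of three experiments.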

[7] = biological target: T2, Peroxisome proliferator-activated receptor gamma (Homo sapiens, UniProt P37231); assay: as §3; format: cell-based; summary of the method: as §4
T2 sequence (P37231 whole entry): T1 sequence (whole entry)

[8] = biological target: T3, Peroxisome proliferator-activated receptor delta (Homo sapiens) (UniProt Q03181); assay: Transactivation of GAL4-fused PPARbeta ligand binding domain transfected in human HepG2 cells at 10 uM after 18 hrs by luciferase reporter gene assay; format: cell-based
T3 sequence (whole entry): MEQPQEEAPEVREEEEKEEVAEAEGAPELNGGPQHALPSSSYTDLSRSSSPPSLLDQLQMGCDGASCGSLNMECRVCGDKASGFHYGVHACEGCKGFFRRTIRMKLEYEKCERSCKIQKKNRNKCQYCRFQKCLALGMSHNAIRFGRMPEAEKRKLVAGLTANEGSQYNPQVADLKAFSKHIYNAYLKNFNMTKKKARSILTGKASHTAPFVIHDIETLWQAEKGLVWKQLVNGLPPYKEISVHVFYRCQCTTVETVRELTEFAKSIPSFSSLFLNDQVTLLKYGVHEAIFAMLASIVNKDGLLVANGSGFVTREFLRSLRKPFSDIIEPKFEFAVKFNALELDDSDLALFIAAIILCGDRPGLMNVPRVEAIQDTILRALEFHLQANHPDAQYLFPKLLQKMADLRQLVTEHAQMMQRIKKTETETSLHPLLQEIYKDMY

[9] = biological target: T4, Peroxisome proliferator-activated receptor alpha (Homo sapiens) (UniProt Q07869); assay: Transactivation of GAL4-fused PPARalpha ligand binding domain transfected in human HepG2 cells at 10 uM after 18 hrs by luciferase reporter gene assay; format: cell-based
T4 sequence (whole entry): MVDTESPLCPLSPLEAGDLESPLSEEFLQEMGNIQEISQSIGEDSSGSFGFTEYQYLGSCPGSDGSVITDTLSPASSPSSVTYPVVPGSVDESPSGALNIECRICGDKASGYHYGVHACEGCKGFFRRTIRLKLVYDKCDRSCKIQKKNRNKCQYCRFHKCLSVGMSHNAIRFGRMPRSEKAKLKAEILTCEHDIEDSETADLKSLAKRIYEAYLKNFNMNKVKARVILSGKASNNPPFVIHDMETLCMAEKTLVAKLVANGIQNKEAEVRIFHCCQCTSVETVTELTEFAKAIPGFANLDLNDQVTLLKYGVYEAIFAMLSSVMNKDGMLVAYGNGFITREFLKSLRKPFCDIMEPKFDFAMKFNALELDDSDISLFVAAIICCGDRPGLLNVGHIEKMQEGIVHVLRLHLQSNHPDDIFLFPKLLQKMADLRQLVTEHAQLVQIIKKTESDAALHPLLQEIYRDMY

[10] = biological target: T1, Peroxisome proliferator-activated receptor gamma (Homo sapiens); assay: Transactivation of GAL4-fused PPARgamma ligand binding domain transfected in human HepG2 cells at 10 uM after 18 hrs by luciferase reporter gene assay; format: cell-based
[11] = biological target: T1, Peroxisome proliferator-activated receptor gamma (Homo sapiens); assay: Covalent binding affinity to N-terminal His6-tagged PPARgamma ligand binding domain (195 to 477 amino acid residues) at 20 uM after 60 to 180 mins by RP-LC-MS analysis
Summary of the method: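 PPARγ-LBD (1 μM) incubated with compound (20 μM) in PBS pH 7.5 at 37 °C for 60 and 180 min; aliquots analysed by RP-LC-MS on C4 column, 20–70% aqueous acetonitrile gradient with 0.05% TFA/1% formic acid over 25 min, spectra m/z 1500–3000.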

[12] = biological target: T1, Peroxisome proliferator-activated receptor gamma (Homo sapiens); assay: Antagonist activity at GAL4-fused PPARgamma ligand binding domain transfected in human HepG2 cells assessed as decrease in rosiglitazone-induced transactivation at 50 uM after 18 hrs by luciferase reporter gene assay; format: cell-based
[13] = biological target: T1, Peroxisome proliferator-activated receptor gamma (Homo sapiens); assay: Covalent binding affinity to N-terminal His6-tagged PPARgamma ligand binding domain (195 to 477 amino acid residues) by MALDI-MS and MALDI-MS/MS method
Summary of the method: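 Protein–ligand adduct digested with trypsin (E:S 1:100, 1 h, 37 °C), desalted on C18 ZIP-TIP, analysed by MALDI-MS in reflectron positive mode with α-cyano-4-hydroxycinnamic acid matrix, m/z 700–5000; peptide numbering per full-length PPARγ.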

Row | Structure (SMILES) | Activity [8] | Activity [9] | Activity [10] | further results
1 | CCC1=C[C@@](CC)(C[C@H](/C=C/[C@H](C)O)CC)O/C1=C\C(=O)OC | inactive | inactive | Active | Activity [1]: Active; Activity [2]: Active; Activity [3]: Active; Activity [4]: Active; Activity [5]: Active; Activity [6]: Dose-dependent effect; EC50 [7]: 10 µM
2 | CCC1=C[C@@](CC)(C/C(=C/[C@@H](O)CC)CC)O/C1=C\C(=O)OC | inactive | inactive | – | –
3 | CCC1=C[C@@](CC)(C[C@H](/C=C/C(C)=O)CC)O/C1=C\C(=O)OC | inactive | inactive | Active | Activity [13]: Active; Activity [3]: Active; Activity [4]: Active; Activity [5]: inactive; Activity [11]: Active; Activity [6]: Dose-dependent effect; EC50 [7]: 5 µM
4 | CCC1=C[C@@](CC)(C[C@@H](CC)CCC(C)=O)OC1=O | – | – | inactive | Activity [11]: inactive
5 | CCC1=C[C@@](CC)(C[C@@H](CC)CCC(C)=O)O/C1=C\C(=O)OC | – | – | inactive | Activity [11]: inactive
6 | CCC1=C[C@@](CC)(C/C(=C\[C@H](O)CC)CC)OC1=O | inactive | inactive | – | –
7 | CC[C@@H]1C[C@@]2(CC)O/C(=C\C(=O)OC)[C@@]3(CC)OO[C@H]([C@@H](C)O)[C@@H]1[C@@H]23 | inactive | inactive | – | –
8 | CC/C=C/[C@H](CC)C[C@]1(CC)C=C(CC)C(=O)O1 | inactive | inactive | – | –
9 | CC/C=C/[C@H](CC)C[C@]1(CC)C=C(CC)/C(=C/C(=O)OC)O1 | inactive | inactive | – | Activity [12]: Active

The next lines start with results.

Row | Activity [8] | Activity [9] | Activity [10] | Structure (SMILES) | further results
10 | inactive | inactive | Active | CCC1=C[C@@](CC)(C[C@H](/C=C/C(C)=O)CC)OC1=O | Activity [3]: inactive; Activity [4]: Active; Activity [5]: Active; Activity [11]: Active; Activity [6]: Dose-dependent effect; EC50 [7]: 2 µM
11 | inactive | inactive | – | CCC1=C[C@@](CC)(C[C@H](/C=C/[C@@H](C)O)CC)OC1=O | –
12 | inactive | inactive | – | CCCC[C@H](CC)C[C@]1(CC)C=C(CC)/C(=C/C(=O)OC)O1 | Activity [12]: Active
13 | inactive | inactive | – | CCC1=C[C@@](CC)(C/C(=C\[C@@H](O)CC)CC)OC1=O | –
14 | inactive | inactive | – | CCCC[C@H](CC)C[C@]1(CC)C=C(CC)C(=O)O1 | –
15 | inactive | inactive | – | CCC1=C[C@@](CC)(C/C(=C/[C@@H](O)CC)CC)OC1=O | –
